The record followed here is ChEMBL document CHEMBL1781949, “Veraguamides A-G, cyclic hexadepsipeptides from a dolastatin 16-producing cyanobacterium Symploca cf. hydnoides from Guam” (J Nat Prod, 2011).

Numbered stars: 1 amine (or outer) side, 2 acyl side, 3 side chain; on linkers, the order of the positions; unused ones are H or OH. Square brackets hold non-standard residues; d marks the D form. Peptide text beside a SMILES is read from it. X1 = CC(Cc1ccccc1)C(N[*:1])C(=O)[*:2]; X2 = CC(C)C(N[*:1])C(C)C(=O)[*:2]; dNMeV = CN[C@@H](C(=O)O)C(C)C; dHiv = CC(C)[C@@H](O)C(=O)O; Lac = C[C@H](O)C(=O)O

One experiment has as its system HT-29. Put plainly: Cytotoxicity against human HT-29 cells after 48 hrs by MTT assay. The experiment is classed as functional, cell-based. As to conditions: HT-29, 48 h. A digest of the protocol: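 HT29 colorectal adenocarcinoma cells grown in DMEM with 10% FBS at 37 °C and 5% CO2. Cells seeded at 12,500 per well and treated with a range of concentrations 24 h after seeding. Paclitaxel positive control and DMSO solvent control. 48 h exposure, then MTT read-out. IC50 fitted from duplicate experiments.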
(In general: Tetrazolium dyes change colour on reduction, which living cells bring about.)

The next experiment relates to HeLa. Put plainly: Cytotoxicity against human HeLa cells after 48 hrs by MTT assay. Format: functional, cell-based. Put shortly: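 HeLa cervical carcinoma cells grown in DMEM with 10% FBS at 37 °C and 5% CO2. Cells seeded at 3,000 per well and dosed at varying concentrations 24 h later. Paclitaxel positive control and DMSO solvent control. Incubated 48 h more before MTT measurement of viability. IC50 fitted from duplicate experiments.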

The IC50 is the concentration that gives 50% inhibition. Lower therefore signals greater potency.

Regarding `CC(C)C1NC(=O)[C@@H]2CCCN2C(=O)C(C(C)Cc2ccccc2)NC(=O)[C@@H]2CCCN2C(=O)[C@@H](C(C)C)N(C)C(=O)[C@@H](C(C)C)OC(=O)[C@@H]2CCCN2C(=O)[C@H](C)OC(=O)C1C` (stereo partly specified) [DOLASTATIN 16] (cyclo([Lac]P[dHiv][dNMeV]P[X1]P[X2])), the IC50 with HT-29 is 78 µM; with HeLa it was 58 µM. With `CC(=O)O[C@H]1C(=O)[C@@]2(C)[C@H]([C@H](OC(=O)c3ccccc3)[C@]3(O)C[C@H](OC(=O)[C@H](O)[C@@H](NC(=O)c4ccccc4)c4ccccc4)C(C)=C1C3(C)C)[C@]1(OC(C)=O)CO[C@@H]1C[C@@H]2O` [PACLITAXEL], the half-inhibitory concentration (IC50) with HT-29 turned out to be 0.003 µM; in the experiment on HeLa, 0.0026 µM. `C#CCCC[C@H]1OC(=O)[C@H](C(C)C)N(C)C(=O)[C@@H]2CCCN2C(=O)[C@H]([C@@H](C)CC)OC(=O)[C@H](C(C)C)N(C)C(=O)[C@H](C(C)C)NC(=O)[C@H]1C` [VERAGUAMIDE C] came in with a 50% inhibitory concentration (IC50) in the experiment on HeLa of 6.1 µM. `C#CCCC[C@H]1OC(=O)[C@H](C(C)C)N(C)C(=O)[C@@H]2CCCN2C(=O)[C@H](Cc2ccccc2)OC(=O)[C@H](C(C)C)N(C)C(=O)[C@H](C(C)C)NC(=O)[C@H]1C` [VERAGUAMIDE F] had an IC50 in the experiment on HeLa of 49 µM. This IC50 is about 8-fold higher than that of the compound before.
